# Source: ChEMBL document CHEMBL5104204, “Synthesis and in vitro anticancer evaluation of novel flavonoid-based amide derivatives as regulators of the PI3K/AKT signal pathway for TNBC treatment” (RSC Med Chem, 2022)
# pIC50: −log10 of the molar value. Activity calls are given as the source filed them. No cut-off for these calls is given here.
# Assays:
# MDA-MB-231 [1] = test: Antitumor activity against human MDA-MB-231 cells assessed as inhibit cell proliferation incubated for 72 hrs by CCK-8 assay; format: functional, cell-based; conditions: MDA-MB-231, 72 h
# Method in brief: (§1)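 CCK8 viability readout. Culture media: HCC1937, A549, HeLa and GTL-16 in RPMI 1640; MDA-MB-231, MCF-7 and HepG2 in high-glucose DMEM; all with 10% FBS and penicillin/streptomycin, 37 °C, 5% CO2. 4×10^3–6×10^3 cells/well, 24 h, then compounds in serum-free medium, 72 h at 37 °C. 10% CCK8, 2 h, OD 450/630 nm. Five wells per group; IC50 from inhibition rate; three independent experiments, mean ± SD.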
# HCC1937 = test: Antitumor activity against human HCC1937 cells assessed as inhibit cell proliferation incubated for 72 hrs by CCK-8 assay; format: functional, cell-based; conditions: HCC1937, 72 h; method in brief: as §1
# A549 = test: Antitumor activity against human A549 cells assessed as inhibit cell proliferation incubated for 72 hrs by CCK-8 assay; format: functional, cell-based; conditions: A549, 72 h; method in brief: as §1
# MDA-MB-231 [2] = test: Induction of apoptosis in human MDA-MB-231 cells assessed as half-moon, loop and ellipse shaped fragment formation at 0.88 to 3.52 uM incubated for 48 hrs by Hoechst 33258 staining based fluorescence microscopic analysis; format: functional, cell-based; conditions: dose 0.88-3.52 µM, DDE = dose-dependent effect
# Method in brief: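 MDA-MB-231 seeded at 2×10^5–3×10^5 per well and incubated overnight (37 °C, 5% CO2). Exposed to compound for 48 h. Fixed in methanol 30 min, then stained with Hoechst 33258 for 30 min at room temperature in the dark. Nuclear morphology scored by fluorescence microscopy; n = 3, mean ± SD.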
# MDA-MB-231 [3] = test: Induction of cell cycle arrest in human MDA-MB-231 cells assessed as increase in accumulation at G0/G1 phase at 0.88 to 3.52 uM incubated for 48 hrs by flow cytometry; format: functional, cell-based; conditions: dose 0.88-3.52 µM, DDE = dose-dependent effect
# Method in brief: (§2)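 Cell cycle of MDA-MB-231 after 48 h exposure: trypsinised and washed in PBS, about 1×10^6 cells/mL. Fixed overnight in pre-cooled 70% ethanol at 4 °C, then resuspended in PBS and filtered through 200-mesh nylon. Flow cytometry with 488 nm excitation gave G0/G1, S and G2/M percentages; n = 3, mean ± SD.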
# MDA-MB-231 [4] = test: Induction of cell cycle arrest in human MDA-MB-231 cells assessed as decrease in S phase at 0.88 to 3.52 uM incubated for 48 hrs by flow cytometry; format: functional, cell-based; conditions: dose 0.88-3.52 µM, DDE = dose-dependent effect; method in brief: as §2
# MDA-MB-231 [5] = test: Induction of apoptosis in human MDA-MB-231 cells assessed as necrotic cells at 7.04 uM incubated for 48 hrs AnnexinV/ propidium iodide staining based flow cytometry (Rvb= 0.54%); format: functional
# MDA-MB-231 [6] = test: Induction of apoptosis in human MDA-MB-231 cells assessed as early apoptotic cells at 1.76 uM incubated for 48 hrs AnnexinV/ propidium iodide staining based flow cytometry (Rvb= 0.3%); format: functional
# MDA-MB-231 [7] = test: Induction of apoptosis in human MDA-MB-231 cells assessed as late apoptotic cells at 0.88 uM incubated for 48 hrs AnnexinV/ propidium iodide staining based flow cytometry (Rvb= 0.40%); format: functional
# MDA-MB-231 [8] = test: Induction of apoptosis in human MDA-MB-231 cells assessed as late apoptotic cells at 1.76 uM incubated for 48 hrs AnnexinV/ propidium iodide staining based flow cytometry (Rvb= 0.40%); format: functional
# MDA-MB-231 [9] = test: Induction of apoptosis in human MDA-MB-231 cells assessed as late apoptotic cells at 2.2 uM incubated for 48 hrs AnnexinV/ propidium iodide staining based flow cytometry (Rvb= 0.40%); format: functional
# MDA-MB-231 [10] = test: Induction of apoptosis in human MDA-MB-231 cells assessed as late apoptotic cells at 3.52 uM incubated for 48 hrs AnnexinV/ propidium iodide staining based flow cytometry (Rvb= 0.40%); format: functional
# MDA-MB-231 [11] = test: Induction of apoptosis in human MDA-MB-231 cells assessed as viable cells at 2.2 uM incubated for 48 hrs AnnexinV/ propidium iodide staining based flow cytometry (Rvb= 99.02%); format: functional; conditions: read-out: Activity
# MDA-MB-231 [12] = test: Induction of apoptosis in human MDA-MB-231 cells assessed as viable cells at 3.52 uM incubated for 48 hrs AnnexinV/ propidium iodide staining based flow cytometry (Rvb= 99.02%); format: functional; conditions: read-out: Activity
# MDA-MB-231 [13] = test: Induction of apoptosis in human MDA-MB-231 cells assessed as viable cells at 7.04 uM incubated for 48 hrs AnnexinV/ propidium iodide staining based flow cytometry (Rvb= 99.02%); format: functional; conditions: read-out: Activity
# MDA-MB-231 [14] = test: Inhibition of cell invasion in human MDA-MB-231 cells assessed as decrease in number of cells crossing microporous membrane at 0.88 to 3.52 uM incubated for 48 hrs by crystal violet staining based transwell invasion assay; format: functional; conditions: dose 0.88-3.52 µM, DDE = dose-dependent effect
# Method in brief: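 Transwell invasion, MDA-MB-231. Cells in serum-free medium in the upper chamber with compound; complete medium below. 48 h at 37 °C. Methanol fixation 2 h, non-invaded cells swabbed off, 0.5% crystal violet 30 min. Invaded cells photographed and counted; n = 3, mean ± SD.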
# MDA-MB-231 [15] = test: Inhibition of cell migration in human MDA-MB-231 cells at 0.88 uM incubated for 12 hrs by scratch wound healing assay; format: functional, cell-based
# MDA-MB-231 [16] = test: Inhibition of PI3K/AKT signalling pathway in human MDA-MB-231 cells assessed as decrease in phosphorylated AKT level at 1 to 10 uM incubated for 48 hrs by western blot analysis; format: cell-based; conditions: dose 1-10 µM, DDE = dose-dependent effect
# Method in brief: (§3)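 MDA-MB-231 treated at 1, 5 and 10 μM at 37 °C, then lysed in RIPA/PMSF for 30 min at 0 °C and cleared at 14 000 × g, 4 °C. Protein quantified by BCA; 40 μg resolved by SDS-PAGE and transferred to PVDF. Blocked in 5% skim milk, primary antibody overnight at 4 °C, secondary 2 h at room temperature, chemiluminescent imaging.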
# MDA-MB-231 [17] = test: Inhibition of PI3K/AKT signalling pathway in human MDA-MB-231 cells assessed as upregulation of PTEN expression at 1 to 10 uM incubated for 48 hrs by western blot analysis; format: cell-based; conditions: dose 1-10 µM, DDE = dose-dependent effect; method in brief: as §3
# MDA-MB-231 [18] = test: Induction of apoptosis in human MDA-MB-231 cells assessed as upregulation of Bax expression at 1 to 10 uM incubated for 48 hrs by western blot analysis; format: functional, cell-based; conditions: dose 1-10 µM, DDE = dose-dependent effect
# MDA-MB-231 [19] = test: Induction of apoptosis in human MDA-MB-231 cells assessed as upregulation of Caspase-3 expression at 1 to 10 uM incubated for 48 hrs by western blot analysis; format: functional, cell-based; conditions: dose 1-10 µM, DDE = dose-dependent effect
smiles,measurement,setting,value
O=C(Nc1cccc(-c2oc3cc(-c4ccc(F)cc4)ccc3c(=O)c2O)c1)c1ccc(Cl)nc1,pIC50,MDA-MB-231 [1],5.75
same,pIC50,HCC1937,5.12
same,pIC50,A549,5.45
same,Activity,MDA-MB-231 [2],Dde
same,Activity,MDA-MB-231 [3],Dde
same,Activity,MDA-MB-231 [4],Dde
same,Activity,MDA-MB-231 [5],1.92%
same,Activity,MDA-MB-231 [6],3.88%
same,Activity,MDA-MB-231 [7],23.54%
same,Activity,MDA-MB-231 [8],49.45%
same,Activity,MDA-MB-231 [9],61.14%
same,Activity,MDA-MB-231 [10],14.4%
same,viability at 2.2 µM,MDA-MB-231 [11],29.8%
same,viability at 3.52 µM,MDA-MB-231 [12],12%
same,viability at 7.04 µM,MDA-MB-231 [13],5.68%
same,inhibition,MDA-MB-231 [14],Dde
same,inhibition,MDA-MB-231 [15],Active
same,inhibition,MDA-MB-231 [16],Dde
same,inhibition,MDA-MB-231 [17],Dde
same,Activity,MDA-MB-231 [18],Dde
same,Activity,MDA-MB-231 [19],Dde
